We go through six molecules from ChEMBL document CHEMBL1938293, “Molecular drug-organiser: synthesis, characterization and biological evaluation of penicillin V and/or nalidixic acid calixarene-based podands” (2011).

Active and inactive are the calls of the source. The rule behind the calls is not given here.

Test [1] has as its system Staphylococcus aureus. Description: Antibacterial activity against Staphylococcus aureus ATCC 25923 at 5.8 mg/mL after 24 hrs by disk diffusion assay. In kind it is functional, organism-based. In a few lines: (§1)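 Disk diffusion on Mueller–Hinton agar per CLSI recommendations. Sterile 6 mm cellulose disks were impregnated with 20 μL of the DMSO solution at the stated concentration. Plates were incubated at 37 °C and growth-inhibition zone diameters were read at 24 h. Disks carrying DMSO alone served as solvent control.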
For orientation: A growth-free zone around the sample is the usual read-out of agar diffusion tests.

The subject of test [2] is Staphylococcus aureus. The test is described as follows: Antibacterial activity against Staphylococcus aureus ATCC 29213 at 2.53 mg/mL after 24 hrs by disk diffusion assay. The class given is functional, organism-based. In a few lines:
as §1

Test [3] has as its system Enterococcus faecalis. The test is described as follows: Antibacterial activity against Enterococcus faecalis ATCC 29212 at 2.53 mg/mL after 24 hrs by disk diffusion assay. The class given is functional, organism-based. In a few lines: as §1
Test [4] deals with Escherichia coli. Description: Antibacterial activity against Escherichia coli ATCC 25922 at 2.53 mg/mL after 24 hrs by disk diffusion assay. The class given is functional, organism-based. In short, it runs like this: as §1
The test system of test [5] is Staphylococcus aureus. The test is described as follows: Antibacterial activity against Staphylococcus aureus ATCC 29213 at 5.8 mg/mL after 24 hrs by disk diffusion assay. In kind it is functional, organism-based. In short, it runs like this:
as §1

Test [6] relates to Staphylococcus aureus. The test is described as follows: Antibacterial activity against Staphylococcus aureus ATCC 25923 at 2.53 mg/mL after 24 hrs by disk diffusion assay. In kind it is functional, organism-based. In short, it runs like this: as §1
Test [7] deals with Escherichia coli. Description: Antibacterial activity against Escherichia coli ATCC 25922 at 5.8 mg/mL after 24 hrs by disk diffusion assay. The class given is functional, organism-based. In a few lines:
as §1

Test [8] concerns Pseudomonas aeruginosa. The test is described as follows: Antibacterial activity against Pseudomonas aeruginosa ATCC 27853 at 2.53 mg/mL after 24 hrs by disk diffusion assay. The class given is functional, organism-based. In a few lines: as §1
The subject of test [9] is Enterococcus faecalis. Description: Antibacterial activity against Enterococcus faecalis ATCC 29212 at 5.8 mg/mL after 24 hrs by disk diffusion assay. In kind it is functional, organism-based. In short, it runs like this:
as §1

Test [10] relates to Enterococcus faecalis. Description: Antibacterial activity against Enterococcus faecalis ATCC 29212 at 10 mg/mL after 24 hrs by disk diffusion assay. The class given is functional, organism-based. In a few lines: as §1
Test [11] concerns Escherichia coli. Description: Antibacterial activity against Escherichia coli ATCC 25922 at 10 mg/mL after 24 hrs by disk diffusion assay. The class given is functional, organism-based. In short, it runs like this: as §1
Test [12] deals with Staphylococcus aureus. Description: Antibacterial activity against Staphylococcus aureus ATCC 25923 at 10 mg/mL freshly prepared compound after 24 hrs by disk diffusion assay. In kind it is functional. In a few lines: as §1
For test [13], the system named is Staphylococcus aureus. Description: Antibacterial activity against Staphylococcus aureus ATCC 29213 at 10 mg/mL after 24 hrs by disk diffusion assay. In kind it is functional, organism-based. In short, it runs like this:
as §1

Test [14] concerns Staphylococcus aureus. Description: Antibacterial activity against Staphylococcus aureus ATCC 25923 at 10 mg/mL 1 month old compound stored at 4 degree C after 24 hrs by disk diffusion assay. The class given is functional. The conditions noted are these: ATCC 25923, 24 h, read-out: DIZ. In a few lines: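 Disk diffusion on Mueller–Hinton agar per CLSI recommendations. The DMSO solution had been stored 1 month at 4 °C before use and was compared with a freshly prepared solution. Sterile 6 mm cellulose disks were impregnated with 20 μL. Plates were incubated at 37 °C and inhibition zone diameter was read at 24 h.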

The subject of test [15] is Staphylococcus aureus. The test is described as follows: Antibacterial activity against Staphylococcus aureus ATCC 25923 at 10 mg/mL after 24 hrs by disk diffusion assay. The class given is functional. To be noted: ATCC 25923, 24 h, read-out: DIZ. In short, it runs like this:
as §1

The subject of test [16] is Escherichia coli. Description: Antibacterial activity against Escherichia coli ATCC 25922 at 5 mg/mL after 24 hrs by disk diffusion assay. In kind it is functional, organism-based. In a few lines: as §1
In test [17] the test system is Enterococcus faecalis. Description: Antibacterial activity against Enterococcus faecalis ATCC 29212 at 5 mg/mL after 24 hrs by disk diffusion assay. In kind it is functional, organism-based. In a few lines:
as §1

The subject of test [18] is Pseudomonas aeruginosa. The test is described as follows: Antibacterial activity against Pseudomonas aeruginosa ATCC 27853 at 5 mg/mL after 24 hrs by disk diffusion assay. In kind it is functional, organism-based. In short, it runs like this: as §1
For test [19], the system named is Staphylococcus aureus. The test is described as follows: Antibacterial activity against Staphylococcus aureus ATCC 25923 at 5 mg/mL after 24 hrs by disk diffusion assay. The class given is functional, organism-based. In a few lines: as §1
In test [20] the test system is Staphylococcus aureus. Description: Antibacterial activity against Staphylococcus aureus ATCC 29213 at 5 mg/mL after 24 hrs by disk diffusion assay. In kind it is functional, organism-based. In a few lines: as §1
Test [21] concerns Pseudomonas aeruginosa. The test is described as follows: Antibacterial activity against Pseudomonas aeruginosa ATCC 27853 at 3.25 mg/mL after 24 hrs by disk diffusion assay. In kind it is functional, organism-based. In a few lines: as §1
In test [22] the test system is Escherichia coli. The test is described as follows: Antibacterial activity against Escherichia coli ATCC 25922 at 3.25 mg/mL after 24 hrs by disk diffusion assay. In kind it is functional, organism-based. In short, it runs like this:
as §1

Test [23] relates to Enterococcus faecalis. Description: Antibacterial activity against Enterococcus faecalis ATCC 29212 at 3.25 mg/mL after 24 hrs by disk diffusion assay. In kind it is functional, organism-based. In short, it runs like this:
as §1

The subject of test [24] is Staphylococcus aureus. The test is described as follows: Antibacterial activity against Staphylococcus aureus ATCC 25923 at 3.25 mg/mL after 24 hrs by disk diffusion assay. The class given is functional, organism-based. In short, it runs like this: as §1
Test [25] has as its system Staphylococcus aureus. The test is described as follows: Antibacterial activity against Staphylococcus aureus ATCC 29213 at 3.25 mg/mL after 24 hrs by disk diffusion assay. In kind it is functional, organism-based. In a few lines: as §1
For test [26], the system named is Enterococcus faecalis. The test is described as follows: Antibacterial activity against Enterococcus faecalis ATCC 29212 at 2.83 mg/mL after 24 hrs by disk diffusion assay. The class given is functional, organism-based. In a few lines: as §1
Test [27] concerns Staphylococcus aureus. Description: Antibacterial activity against Staphylococcus aureus ATCC 25923 at 2.83 mg/mL after 24 hrs by disk diffusion assay. The class given is functional, organism-based. In short, it runs like this:
as §1

For test [28], the system named is Escherichia coli. The test is described as follows: Antibacterial activity against Escherichia coli ATCC 25922 at 2.83 mg/mL after 24 hrs by disk diffusion assay. The class given is functional, organism-based. In short, it runs like this:
as §1

Test [29] deals with Staphylococcus aureus. The test is described as follows: Antibacterial activity against Staphylococcus aureus ATCC 25923 at 1.25 mg/mL after 24 hrs by disk diffusion assay. In kind it is functional, organism-based. In a few lines:
as §1

Test [30] deals with Pseudomonas aeruginosa. The test is described as follows: Antibacterial activity against Pseudomonas aeruginosa ATCC 27853 at 2.83 mg/mL after 24 hrs by disk diffusion assay. In kind it is functional, organism-based. In a few lines: as §1
The test system of test [31] is Staphylococcus aureus. Description: Antibacterial activity against Staphylococcus aureus ATCC 29213 at 2.83 mg/mL after 24 hrs by disk diffusion assay. The class given is functional, organism-based. In short, it runs like this: as §1
Test [32] concerns Enterococcus faecalis. Description: Antibacterial activity against Enterococcus faecalis ATCC 29212 at 1.25 mg/mL after 24 hrs by disk diffusion assay. In kind it is functional, organism-based. In short, it runs like this:
as §1

In test [33] the test system is Staphylococcus aureus. Description: Antibacterial activity against Staphylococcus aureus ATCC 29213 at 1.25 mg/mL after 24 hrs by disk diffusion assay. The class given is functional, organism-based. In a few lines:
as §1

Test [34] has as its system Enterococcus faecalis. The test is described as follows: Antibacterial activity against Enterococcus faecalis ATCC 29212 at 1.88 mg/mL after 24 hrs by disk diffusion assay. The class given is functional, organism-based. In short, it runs like this:
(§2)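 Disk diffusion on Mueller–Hinton agar, run per CLSI recommendations. Sterile 6 mm cellulose disks each carried 20 μL of a DMSO solution. Reference drugs were dosed to equal the maximum amount releasable from the calixarene podands. Disks with DMSO alone served as solvent controls. Plates were incubated at 37 °C, and growth-inhibition zone diameter (mm) was read at 24 h.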

The subject of test [35] is Escherichia coli. Description: Antibacterial activity against Escherichia coli ATCC 25922 at 1.88 mg/mL after 24 hrs by disk diffusion assay. The class given is functional, organism-based. In a few lines: as §2
The subject of test [36] is Staphylococcus aureus. The test is described as follows: Antibacterial activity against Staphylococcus aureus ATCC 25923 at 1.88 mg/mL after 24 hrs by disk diffusion assay. In kind it is functional, organism-based. In a few lines: as §2
In test [37] the test system is Pseudomonas aeruginosa. Description: Antibacterial activity against Pseudomonas aeruginosa ATCC 27853 at 1.88 mg/mL after 24 hrs by disk diffusion assay. In kind it is functional, organism-based. In a few lines: as §2
Test [38] relates to Staphylococcus aureus. Description: Antibacterial activity against Staphylococcus aureus ATCC 29213 at 1.88 mg/mL after 24 hrs by disk diffusion assay. In kind it is functional, organism-based. In short, it runs like this:
as §2

On to `CC(C)(C)c1cc2c(O)c(c1)Cc1cc(C(C)(C)C)cc(c1OCCCOC(=O)[C@@H]1N3C(=O)[C@@H](NC(=O)COc4ccccc4)[C@H]3SC1(C)C)Cc1cc(C(C)(C)C)cc(c1O)Cc1cc(C(C)(C)C)cc(c1OCCCOC(=O)[C@@H]1N3C(=O)[C@@H](NC(=O)COc4ccccc4)[C@H]3SC1(C)C)C2`, for which the result in the test on Staphylococcus aureus [1] was Active. In addition, the outcome with Staphylococcus aureus [2], in the test on Enterococcus faecalis [3], with Escherichia coli [4], in the test with Staphylococcus aureus [5], in the test with Staphylococcus aureus [6] and in the test on Escherichia coli [7] was inactive. Also, the outcome in the test on Pseudomonas aeruginosa [8] and with Enterococcus faecalis [9] was inactive.
For the molecule `CCn1cc(C(=O)OCCCOc2c3cc(C(C)(C)C)cc2Cc2cc(C(C)(C)C)cc(c2O)Cc2cc(C(C)(C)C)cc(c2OCCCOC(=O)[C@@H]2N4C(=O)[C@@H](NC(=O)COc5ccccc5)[C@H]4SC2(C)C)Cc2cc(C(C)(C)C)cc(c2O)C3)c(=O)c2ccc(C)nc21`, the result in the test with Enterococcus faecalis [10], in the test with Escherichia coli [11] and in the test with Staphylococcus aureus [13] was inactive. Moreover, the “diameter of the inhibition zone (DIZ)” value in the test with Staphylococcus aureus [12] stood at 30 mm. Further, the zone of inhibition at 10000 µg/mL is 35 mm with Staphylococcus aureus [14] and 31.5 mm in the test on Staphylococcus aureus [15].
As for `CCn1cc(C(=O)OCCCOc2c3cc(C(C)(C)C)cc2Cc2cc(C(C)(C)C)cc(c2O)Cc2cc(C(C)(C)C)cc(c2OCCCOC(=O)c2cn(CC)c4nc(C)ccc4c2=O)Cc2cc(C(C)(C)C)cc(c2O)C3)c(=O)c2ccc(C)nc21`, the outcome with Escherichia coli [16], in the test with Enterococcus faecalis [17], in the test on Pseudomonas aeruginosa [18], in the test on Staphylococcus aureus [19] and in the test with Staphylococcus aureus [20] was inactive.
Consider `CC(C)(C)c1cc2c(O)c(c1)Cc1cc(C(C)(C)C)cc(c1OCCCO)Cc1cc(C(C)(C)C)cc(c1O)Cc1cc(C(C)(C)C)cc(c1OCCCO)C2`, for which the outcome with Pseudomonas aeruginosa [21], in the test with Escherichia coli [22], in the test with Enterococcus faecalis [23], with Staphylococcus aureus [24] and with Staphylococcus aureus [25] was inactive.
Regarding `CC1(C)S[C@@H]2[C@H](NC(=O)COc3ccccc3)C(=O)N2[C@H]1C(=O)O`, the outcome in the test on Enterococcus faecalis [26], in the test with Escherichia coli [28] and with Pseudomonas aeruginosa [30] was inactive. Moreover, the outcome with Staphylococcus aureus [27], with Staphylococcus aureus [29], with Staphylococcus aureus [31], in the test on Enterococcus faecalis [32] and in the test on Staphylococcus aureus [33] was Active.
For `CCn1cc(C(=O)O)c(=O)c2ccc(C)nc21`, the outcome in the test on Enterococcus faecalis [34] and in the test with Pseudomonas aeruginosa [37] was inactive. Also, the outcome with Escherichia coli [35], in the test on Staphylococcus aureus [36] and with Staphylococcus aureus [38] was Active.
